Source: PubChem
JMJD2C inh: human JMJD2C demethylase inhibition; Q9H3R0; GST-JMJD2C(1-420) H3K9me3 demethylation, DELFIA europium; inhibition, % at 2.35 µM; 330,000 compounds, 0.069% hits;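 active = more than half of a compound's replicate wells show inhibition beyond 50%, single wells judged on their own value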;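 note: signal counts dimethyl H3K9 product captured on neutravidin plate; 0% = median of DMSO wells and 100% = 0.3 times that DMSO median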
SR-BI DiI inh: mouse SR-BI HDL lipid transfer inhibition. Q61009. ldlA[mSR-BI] CHO cells, DiI-HDL uptake fluorescence, 3 h. inhibition, % at 12.5 µM. 320,000 compounds, 0.96% hits. AID 488896;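 active = mean replicate inhibition of at least 70% and a set share of replicates each scoring 70 or more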;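 note: 0% = median of neutral control wells and 100% = median of positive control wells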
GAA850 FXN act: frataxin GAA850 promoter activation; HEK293 lucGAA850 FXN promoter luciferase reporter, 24 h; percent of 10 µM SAHA response; activation, % at 6 µM; 360,000 compounds, 0.56% hits; AID 540364;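 active = activation above the average of all compounds screened plus 3 SD, cutoff fixed separately per campaign, cut at about 7.5% in these data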;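 note: 0% = DMSO wells and 100% = 10 µM SAHA wells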
AHR act: activates the human aryl hydrocarbon receptor; P35869; AHR-responsive luciferase reporter cells, luminescence; activation, % at 5 µM; 320,000 compounds, 2.5% hits; AID 2796; in the data active = activation above about 47%;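 note: 0% = vehicle wells and 100% = reference agonist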
Target sequence (P35869 whole entry, looked up): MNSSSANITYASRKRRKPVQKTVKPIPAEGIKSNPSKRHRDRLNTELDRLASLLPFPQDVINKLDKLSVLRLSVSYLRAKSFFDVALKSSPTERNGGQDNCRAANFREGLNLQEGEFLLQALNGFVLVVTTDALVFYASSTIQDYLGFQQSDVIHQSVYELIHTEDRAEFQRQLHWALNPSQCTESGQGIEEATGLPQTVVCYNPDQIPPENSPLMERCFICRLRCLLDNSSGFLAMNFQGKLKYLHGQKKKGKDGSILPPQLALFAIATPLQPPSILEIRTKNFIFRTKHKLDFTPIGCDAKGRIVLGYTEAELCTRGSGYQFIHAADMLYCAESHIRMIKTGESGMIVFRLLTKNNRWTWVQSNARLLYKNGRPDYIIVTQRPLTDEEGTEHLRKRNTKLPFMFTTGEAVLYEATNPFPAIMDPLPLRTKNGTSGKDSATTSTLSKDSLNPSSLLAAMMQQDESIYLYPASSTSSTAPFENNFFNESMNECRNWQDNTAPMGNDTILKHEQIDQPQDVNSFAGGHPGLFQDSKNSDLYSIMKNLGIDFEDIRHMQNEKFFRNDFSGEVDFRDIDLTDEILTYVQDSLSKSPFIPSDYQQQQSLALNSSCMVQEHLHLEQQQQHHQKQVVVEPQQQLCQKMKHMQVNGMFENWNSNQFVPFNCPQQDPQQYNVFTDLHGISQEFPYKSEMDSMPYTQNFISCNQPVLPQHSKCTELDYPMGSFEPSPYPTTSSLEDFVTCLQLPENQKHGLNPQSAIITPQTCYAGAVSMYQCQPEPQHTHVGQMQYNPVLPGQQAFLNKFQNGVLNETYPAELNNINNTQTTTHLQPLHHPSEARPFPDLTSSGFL
SR-BI uptake up: SR-BI HDL lipid transfer activation; CHO ldlA[mSR-BI] cells, DiI-HDL uptake fluorescence, 3 h; 100 = double the neutral-control signal; activation, % at 12.5 µM; 320,000 compounds, 0.096% hits;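 active = mean replicate activation of at least 60% and every replicate at or above 60%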;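 note: 0% = median plate neutral-control signal and 100% = twice that signal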
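Test system: SR-BI-overexpressing, LDLR-lacking CHO cells. Measured by: DiI fluorescence, bottom read. Medium: Ham's F12 with 0.5% BSA, HEPES 25 mM, pH 7.4. Timing: 3 h uptake period with compound, 37 °C.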
* hit, by the source's call; i = inactive; ? = inconclusive; · = no result given. This is a sample that favours compounds with a hit; in the whole collection about 3.7% have one here.

SMILES	JMJD2C inh	SR-BI DiI inh	GAA850 FXN act	AHR act	SR-BI uptake up
O=C(N/N=C\c1ccc(Cl)s1)c1ccc(Cn2cccn2)o1	-31.1	-13.6	2.0	73.0*	13.6
COc1ccc(NC(=O)CSc2nnc(-c3ccco3)n2N)cc1Cl	16.4	-0.5	1.4	0.7	0.5
O=C(CN1C(=O)NC2(CCCC2)C1=O)OCc1ccc(Br)cc1	0.0	-15.0	0.6	2.7	15.0
O=C1CC(SC(=Nc2ccccc2)Nc2ccccc2)C(=O)N1c1cccc(Cl)c1 (configuration not stated)	6.1	78.4*	-9.6	0.8	-78.4
Nc1ccc(N=Nc2ccccc2)c2ccccc12	8.4	5.7	2.8	54.5*	-5.7
O=C1Nc2ccc(Cl)cc2C(=O)C1(F)c1ccccc1 (configuration not stated)	-29.6	·	1.6	41.0	·
CCN1C(=O)[C@H]2[C@@H](c3ccc(C)cc3)N3C(=O)N(c4cccc(C)c4)C(=O)[C@@]3(Cc3ccccc3)[C@H]2C1=O	3.5	-0.9	-1.7	0.2	0.9
COc1ccc(NC(C)=O)cc1CNC(=O)COc1ccccc1C(=O)Nc1cccc(C)c1C	21.3	-12.5	0.7	7.7	12.5
O=[N+]([O-])c1ccc(C=Nc2ccc(Cl)c([N+](=O)[O-])c2)s1	·	-27.5	4.0	·	27.5
Clc1ccc(C2=CC(c3ccco3)n3ncnc3N2)cc1 (configuration not stated)	-5.2	·	1.8	71.1*	·
CCOc1ccccc1N/C=C(\C#N)c1nc2ccccc2n1C	-4.7	44.1	1.6	30.1	-44.1
Cc1ccnc(NCc2cc(Cl)cc(Cl)c2O)c1	·	·	-0.4	·	·
COc1cc(OC)cc(-c2c(-c3cccs3)c3cc(-c4ccc5cc[nH]c5c4)ccc3n2C)c1	-0.2	109.0*	1.3	12.3	-109.0
CC(=O)c1ccc(OCC(O)CN2CCN(S(=O)(=O)c3c(C)c(C)cc(C)c3C)CC2)cc1 (configuration not stated)	-17.0	85.6*	-0.1	1.2	-85.6
Cc1ccc(-n2cnc3scc(-c4cccs4)c3c2=O)cc1	0.0	·	0.2	0.9	·
O=C(Nc1nnc(Cc2ccccc2)s1)c1ccccc1	-13.6	1.4	3.3	54.3*	-1.4
COc1ccccc1-c1nnc(SCC(=O)NC2CCCCC2)o1	-17.4	3.1	2.8	21.9	-3.1
CNC(=S)N/N=C/c1c2ccccc2c(Cl)c2ccccc12	0.7	26.4	0.9	48.0*	-26.4
CC1COc2ccccc2N1C(=O)c1ccc(Cl)nc1 (configuration not stated)	·	-10.8	0.9	41.0	10.8
O=C(Nc1ccc(N2CCOCC2)cc1)C1CCCCN1S(=O)(=O)c1ccccc1 (configuration not stated)	-20.1	·	-0.2	5.8	·
O=C(Nc1cccc(-c2nc3ccccc3s2)c1)c1cccs1	-5.6	30.6	3.8	45.6	-30.6
O=C1CCC/C(=N/Nc2ccc(Cl)cc2)C1	-0.9	79.6*	0.8	47.0	-79.6
COc1cc(OC)c(NC(=O)c2ccco2)cc1Cl	?	35.5	0.5	-4.8	-35.5
COc1ccc(C(=O)Nc2nc(-c3ccc([N+](=O)[O-])cc3)c(-c3ccccc3)s2)cc1	1.5	13.6	-0.9	0.4	-13.6
CCC1CCCCN1C(=O)c1sc2ncnc(N(CC)CC)c2c1C (configuration not stated)	1.4	15.9	0.0	58.5*	-15.9
Cc1nc2[nH]c(=S)[nH]c(=O)c2nc1C	·	-11.7	0.1	·	11.7
CCOc1ccccc1NC(=O)c1ccc2ccccc2c1	4.8	54.8	1.5	66.7*	-54.8
Cc1cccc(NC(=O)CCS(=O)(=O)c2cccc3nsnc23)c1C	7.5	-70.4	-2.6	9.4	70.4*
Cc1cc2ccccn2c1C(=O)Nc1ccccc1	-5.6	-22.3	1.1	59.5*	22.3
CCCCC(=O)Nc1nc2c(OC)ccc(OC)c2s1	2.4	40.1	-1.3	64.3*	-40.1
